These results are taken from ChEMBL document CHEMBL4350958, “Rational Design of Short Peptide Variants by Using Kunitzin-RE, an Amphibian-Derived Bioactivity Peptide, for Acquired Potent Broad-Spectrum Antimicrobial and Improved Therapeutic Potential of Commensalism Coinfection of Pathogens” (J Med Chem, 2019).

The subject of data set [1] is Escherichia coli. Nature of the data set: Induction of cytoplasmic membrane depolarization in Escherichia coli ATCC 25922 at MIC up to 3000 secs by DiSC3-5 dye-based fluorescence spectrophotometric method. In kind it is organism-based. The procedure, abridged: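 Mid-log E. coli ATCC 25922 (OD600 0.05) equilibrated with 0.4 μM DiSC3-5 and 100 mM K+ in 5 mM HEPES pH 7.4 with 20 mM glucose until fluorescence was stably quenched. Peptide then added in a 1-cm cuvette, and fluorescence (ex 622/em 670 nm) followed from 0 to 3000 s. Triplicate independent runs.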

In data set [2] the test system is Escherichia coli. Description: Induction of outer membrane permeabilization in Escherichia coli ATCC 25922 at 1 to 64 uM by NPN-dye based assay. It is filed as organism-based. The method in brief: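 Mid-log E. coli ATCC 25922 (OD600 0.2) with 10 μM NPN in 5 mM HEPES pH 7.4 with 5 mM glucose for 30 min, background subtracted (ex 350, em 420 nm). Mixed with equal volume of peptide (1 to 64 μM) and fluorescence followed to plateau. Uptake normalised to 10 μg/mL polymyxin B. Three independent experiments, each with three technical replicates.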

Data set [3] concerns Escherichia coli. Nature of the data set: Bactericidal activity against Escherichia coli ATCC 25922 assessed as reduction in bacterial growth at MBC by time-kill assay. In kind it is functional, organism-based. The procedure, abridged:
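Time-kill assay. E. coli ATCC 25922, S. aureus ATCC 29213 or C. albicans cgmcc 2.2086 at a final 0.5-1×10^5 CFU mL-1 treated at 1×MBC/MFC. Aliquots collected at different times to calculate survival, with an untreated control. Mean of three independent experiments, each with three technical replicates.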

The subject of data set [4] is Staphylococcus aureus. Description: Induction of morphological changes in Staphylococcus aureus ATCC 29213 assessed as tiny hole formation at MBD measured after 1 hr by transmission electron microscopic analysis. In kind it is functional, organism-based.
Data set [5] has as its system Escherichia coli. Description: Induction of cytoplasmic membrane depolarization in Escherichia coli ATCC 25922 assessed as fluorescence intensity at 4 uM up to 3000 secs by DiSC3-5 dye-based fluorescence spectrophotometric method. The procedure, abridged:
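Mid-log E. coli ATCC 25922 (OD600 0.05) loaded with 0.4 μM DiSC3-5 and 100 mM K+ in 5 mM HEPES pH 7.4 with 20 mM glucose until fluorescence stabilized. Peptide added in a 1-cm cuvette and fluorescence (ex 622, em 670 nm) recorded 0–3000 s. Triplicate, three biological replicates.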

Data set [6] concerns Escherichia coli. Description: Induction of outer membrane permeabilization in Escherichia coli ATCC 25922 at sub-MIC by NPN-dye based assay relative to control. The method in brief:
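Mid-log E. coli ATCC 25922 (OD600 0.2) preloaded 30 min with 10 μM NPN in 5 mM HEPES, pH 7.4, 5 mM glucose; cells mixed with equal volume of peptide solutions (1 to 64 μM). Fluorescence (ex 350, em 420 nm) read until plateau, background-subtracted, expressed as % NPN uptake relative to 10 μg/mL polymyxin B (100%). Three independent experiments, triplicate each.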

Data set [7] relates to Staphylococcus aureus. Nature of the data set: Induction of morphological changes in Staphylococcus aureus ATCC 29213 assessed as membrane blebbing at MBD measured after 1 hr by atomic force microscopic analysis. It is filed as functional, organism-based.
In data set [8] the test system is Staphylococcus aureus. Description: Induction of morphological changes in Staphylococcus aureus ATCC 29213 at MBD measured after 1 hr by atomic force microscopic analysis. It is filed as functional, organism-based.
The subject of data set [9] is Escherichia coli. Description: Disruption of plasma membrane integrity in Escherichia coli ATCC 25922 at MBC measured after 30 mins using FITC-labeled compound by propidium iodide staining-based microscopic analysis. It is filed as organism-based. The procedure, abridged: (§1)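 E. coli ATCC 25922 or S. aureus ATCC 29213 (OD600 0.2) incubated with FITC-labeled peptide at 1×MBC, 37 °C, 30 min. Cells washed, resuspended with PI (10 μg/mL) in PBS, smeared and imaged by superresolution microscopy using 488 and 535 nm filters for FITC and PI. Peptide-free cells served as controls. Three independent scans.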

For data set [10], the system named is Escherichia coli. Nature of the data set: Induction of morphological changes in Escherichia coli ATCC 25922 assessed as separation between outer membrane and cytoplasmic membrane at MBD measured after 1 hr by transmission electron microscopic analysis. It is filed as functional, organism-based.
Data set [11] concerns Candida albicans. Nature of the data set: Antifungal activity against Candida albicans cgmcc2.2086 infected in C57BL/6 mouse model of keratitis assessed as reduction in fungal hyphae extention into corneal stroma at 1 to 5 mg/ml administered as topical eye drop every 5 mins for first 4 hrs and every 30 mins for next 7 hrs measured post-last dose by periodic acid schiff staining-based histological analysis. In kind it is functional, organism-based.

The test system of a further data set is Pseudomonas aeruginosa. Nature of the data set: Bactericidal activity against melittin-resistant Pseudomonas aeruginosa ATCC 27853 incubated for 24 hrs followed by replating on agar plate and measured after overnight incubation. In kind it is functional, organism-based.
Data set [12] relates to Escherichia coli. Description: Induction of morphological changes in Escherichia coli ATCC 25922 assessed as membrane creping at MBD measured after 1 hr by scanning electron microscopic analysis. It is filed as functional, organism-based.
For data set [13], the system named is Staphylococcus aureus. Nature of the data set: Induction of morphological changes in Staphylococcus aureus ATCC 29213 assessed as membrane creping at MBD measured after 1 hr by atomic force microscopic analysis. It is filed as functional, organism-based.
In data set [14] the test system is Staphylococcus aureus. Description: Disruption of plasma membrane integrity in Staphylococcus aureus ATCC 29213 at MBC measured after 30 mins using FITC-labeled compound by propidium iodide staining-based microscopic analysis. It is filed as organism-based. The procedure, abridged: as §1
Data set [15] concerns Staphylococcus aureus. Nature of the data set: Induction of morphological changes in Staphylococcus aureus ATCC 29213 assessed as […] at MBD measured after 1 hr by transmission electron microscopic analysis. It is filed as functional, organism-based.
Data set [16] concerns Escherichia coli. Description: Induction of morphological changes in Escherichia coli ATCC 25922 assessed as pore formation at MBD measured after 1 hr by transmission electron microscopic analysis. It is filed as functional, organism-based.
Data set [17] has as its system Staphylococcus aureus. Description: Induction of morphological changes in Staphylococcus aureus ATCC 29213 assessed as cytoplasmic leakage at MBD measured after 1 hr by transmission electron microscopic analysis. It is filed as functional, organism-based.
For data set [18], the system named is Candida albicans. Nature of the data set: Antifungal activity against Candida albicans cgmcc2.2086 infected in C57BL/6 mouse model of keratitis assessed as appearance of transparent corneas at 1 to 5 mg/ml administered as topical eye drop every 5 mins for first 4 hrs and every 30 mins for next 7 hrs measured post-last dose. It is filed as functional, organism-based.

For a further data set, the system named is Lipopolysaccharide (LPS). Description: Displacement of BODIPY-TR-cadaverine from Escherichia coli O111:B4 LPS at 64 uM after 1 hr by spectrofluorophotometric method relative to control. The method in brief:
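E. coli O111:B4 LPS (50 μg/mL) preloaded 4 h with BODIPY-TR-cadaverine (5 μg/mL) in 50 mM Tris, pH 7.4. Mixed 1:1 with peptide (1–64 µM series), 1 h at 37 °C, then fluorescence read. Expressed as %ΔF: 0% is probe with LPS and no peptide, 100% is probe with LPS plus 10 μg/mL polymyxin B. Three technical replicates.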

The subject of data set [19] is Escherichia coli. Description: Induction of morphological changes in Escherichia coli ATCC 25922 at MBD measured after 1 hr by atomic force microscopic analysis. In kind it is functional, organism-based.
A short description of data set [20]: Conformational stability in 50% trifluoro-ethyl alcohol assessed as alpha-helical structural propensity at 35 uM by CD spectra analysis. In kind it is physicochemical. The method in brief: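 CD spectra from 190 to 250 nm of peptide at 35 μM in 10 mM PBS, 30 mM SDS micelles or 50% TFE, recorded in a 1.0-mm quartz cell. Ellipticity was converted to mean residue ellipticity. Three independent scans, each averaged over more than 3 runs.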

Active and inactive are the calls of the source. The calls are words filed in the database; no cut-off is given here. Where a SMILES comes first, the peptide text is derived from it.

On to `CC[C@H](C)[C@H](NC(=O)[C@H](CCCCN)NC(=O)[C@H](C)NC(=O)[C@H](C)N)C(=O)N[C@H](C(=O)N[C@@H](CC(C)C)C(=O)N[C@@H](CC(N)=O)C(=O)N1CCC[C@H]1C(=O)N[C@@H](CCCCN)C(=O)N[C@@H](Cc1ccccc1)C(=O)N[C@@H](CCCNC(=N)N)C(=O)N[C@@H](CS)C(=O)N[C@@H](CCCCN)C(=O)N[C@@H](C)C(=O)N[C@@H](C)C(=O)N[C@@H](Cc1ccccc1)C(=O)N[C@@H](CS)C(N)=O)[C@@H](C)CC` (H-AAKIILNPKFRCKAAFC-NH2), for which the result in the data set with Escherichia coli [1] was Active.
As to `CC[C@H](C)[C@H](NC(=O)CN)C(=O)NCC(=O)N[C@@H](C)C(=O)N[C@H](C(=O)N[C@@H](CC(C)C)C(=O)N[C@@H](CCCCN)C(=O)N[C@H](C(=O)N[C@@H](CC(C)C)C(=O)N[C@H](C(=O)N[C@H](C(=O)NCC(=O)N[C@@H](CC(C)C)C(=O)N1CCC[C@H]1C(=O)N[C@@H](C)C(=O)N[C@@H](CC(C)C)C(=O)N[C@H](C(=O)N[C@@H](CO)C(=O)N[C@@H](Cc1c[nH]c2ccccc12)C(=O)N[C@H](C(=O)N[C@@H](CCCCN)C(=O)N[C@@H](CCCNC(=N)N)C(=O)N[C@@H](CCCCN)C(=O)N[C@@H](CCCNC(=N)N)C(=O)N[C@@H](CCC(N)=O)C(=O)N[C@@H](CCC(N)=O)C(N)=O)[C@@H](C)CC)[C@@H](C)CC)[C@@H](C)O)[C@@H](C)O)C(C)C)C(C)C` [MELITTIN], the outcome with Escherichia coli [2] and in the data set with Escherichia coli [3] was Active.
Consider H-AARIILRWRFR-NH2, for which the result in the data set on Staphylococcus aureus [4], in the data set on Staphylococcus aureus [7], in the data set with Staphylococcus aureus [8], in the data set with Escherichia coli [9], in the data set with Escherichia coli [10] and with Candida albicans [11] was Active. The outcome in the data set with Pseudomonas aeruginosa, in the data set on Escherichia coli [12], in the data set on Staphylococcus aureus [13], in the data set on Staphylococcus aureus [14], in the data set on Staphylococcus aureus [15] and with Escherichia coli [16] was Active. Further, the outcome in the data set with Staphylococcus aureus [17], in the data set with Candida albicans [18] and in the data set with Escherichia coli [19] was Active. For the same compound, the Flu intensity with Escherichia coli [5] was found to be 3000 a.u. In addition, the Activity with Escherichia coli [6] was found to be 15%; in the data set with Lipopolysaccharide (LPS) it was 180%.
As for H-AARRILRWIFR-NH2, in data set [20], the Stability result is “Stable”.
